Assay outcomes: PubChem, several laboratories
LEDGF integ inh – blockers of LEDGF/p75-dependent integrase strand transfer – biochemical, TR-FRET, high throughput, primary screen. inhibition, % at 3.7 µM. hit rate 0.64% among 370,000. TR-FRET IN-LEDGF/p75 DNA integration, Eu/Cy5;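 active = inhibition above the screen-wide mean plus 3 SD, cut at about 13% in these data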;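 also: signal is the Cy5 over europium emission ratio at 671 and 618 nm; 0% = plate median of compound wells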
TDP2 absorb – human TDP2 enzyme inhibitors, primary screen, biochemical, epi absorbance, recombinant enzyme | Tyrosyl-DNA phosphodiesterase 2 (Homo sapiens), O95551 | T5PNP hydrolysis, p-nitrophenol absorbance 415 nm | inhibition, % at 12.8 µM | hit rate 0.34% among 370,000;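 active = inhibition above the mean of all tested compounds plus 3 SD, set per campaign, cut at about 25% in these data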;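 also: 0% = DMSO with enzyme and 100% = buffer with substrate but no TDP2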
Target sequence (O95551 whole entry, looked up): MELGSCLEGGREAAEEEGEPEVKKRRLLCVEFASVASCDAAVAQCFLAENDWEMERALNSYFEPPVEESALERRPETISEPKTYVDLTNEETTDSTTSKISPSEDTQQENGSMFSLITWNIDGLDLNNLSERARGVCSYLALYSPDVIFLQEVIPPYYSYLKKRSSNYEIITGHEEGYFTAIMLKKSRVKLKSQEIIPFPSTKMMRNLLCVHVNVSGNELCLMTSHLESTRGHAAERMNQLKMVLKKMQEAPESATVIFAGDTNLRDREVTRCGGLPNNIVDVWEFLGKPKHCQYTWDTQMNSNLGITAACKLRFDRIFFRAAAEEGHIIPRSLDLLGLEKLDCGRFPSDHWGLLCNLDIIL
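Assay system: recombinant human TDP2 / Reagent: T5PNP substrate at 5 mM, a TopII-DNA adduct mimic / Measured by: epi absorbance from released p-nitrophenol / Evaluation: % inhibition relative to enzyme-containing and enzyme-free wells / Control set: enzyme-free and DMSO wells / Replicates: each compound tested once, singlicate / Schedule: enzyme reaction with compound for 2 h at 37 °C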
ARFGAP1 inh – inhibitors of rat ARFGAP1 GAP activity, primary screen, biochemical, fluorescence polarization, GDP tracer | ADP-ribosylation factor GTPase-activating protein 1 (Rattus norvegicus), Q62848 | Arfgap1-stimulated ARF1 GTP hydrolysis, GDP FP detection | inhibition, % at 16.5 µM | hit rate 0.26% among 360,000 | AID 651572, 2012;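 active = inhibition above a per-plate limit, mean inhibition of low control wells plus 3 SD, cut at about 25% in these data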;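 also: 0% = DMSO wells with enzyme and 100% = wells lacking Arfgap1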
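Replicates: Single well per compound | Assay system: Truncated rat Arfgap1 GAP domain | Control set: No-Arfgap1 wells (100%) versus DMSO full-reaction wells (0%) | Times: Enzyme reaction 120 min at 25 °C after 20 min preincubation | Reagent: Human ARF1(Δ1-17)-GTP substrate | Measured by: Tracer-displacement fluorescence polarization with EDTA stop, 620/688 nm | Measure: Percent inhibition of Arfgap1-stimulated GTP hydrolysis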
ASAP1 inh – inhibitors of human ASAP1 ArfGAP activity, primary screen, biochemical, fluorescence polarization. Arf-GAP with SH3 domain, ANK repeat and PH domain-containing protein 1 (Homo sapiens), …. ASAP1-stimulated ARF1 GTP hydrolysis, GDP FP detection. inhibition, % at 16.5 µM. hit rate 0.19% among 360,000; in the data active = inhibition above about 25%;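 also: 0% = vehicle with enzyme and substrate and 100% = no enzyme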
Casp6 inh – human caspase-6 inhibitors, primary screen, biochemical, VEID-R110 fluorescence, single point, set 2. hit rate 0.53% among 350,000. P55212. inhibition, % at 12.5 µM. purified caspase-6, Z-VEID-R110 cleavage fluorescence;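 active = mean inhibition across replicates at least about 35%, with every replicate also reaching that limit, limit read from the data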;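 also: 0% = median of neutral control wells and 100% = no fluorescence left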
Target sequence (P55212 24-179 limits assumed): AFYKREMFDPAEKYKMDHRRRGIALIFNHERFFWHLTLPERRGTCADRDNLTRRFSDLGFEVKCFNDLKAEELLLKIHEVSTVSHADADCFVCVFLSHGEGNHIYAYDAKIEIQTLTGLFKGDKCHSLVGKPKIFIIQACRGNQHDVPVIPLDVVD
Target sequence (P55212 194-293 limits assumed): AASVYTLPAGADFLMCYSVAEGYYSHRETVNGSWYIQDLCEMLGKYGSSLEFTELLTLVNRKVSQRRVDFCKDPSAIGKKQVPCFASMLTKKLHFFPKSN
Starred values were filed as active, the others as inactive; x = not tested or not shown; + = active, no number. An excerpt weighted towards active compounds, which were near 1.3% of everything screened.

SMILES | LEDGF integ inh | TDP2 absorb | ARFGAP1 inh | ASAP1 inh | Casp6 inh
CCOC(=O)c1sc(NC(=O)C2C3C=CC(C3)C2C(=O)O)nc1C (stereo unspecified) | 3 | -2 | -2 | 7 | 55*
N#Cc1c(NC(=O)c2ccccc2Cl)n(Cc2ccccc2)c2nc3ccccc3nc12 | 16* | 81* | 0 | -6 | 100*
O=C(O)c1ccccc1/C=N/NC(=O)c1cc(-c2ccco2)nc2ccccc12 | 4 | 9 | 5 | -3 | 61*
NC(c1csc(Nc2cnccn2)n1)c1ccccc1Cl (stereo unspecified) | 9 | -4 | 8 | -20 | 1
CCCN(CCO)CCCc1ccccc1 | 89* | 3 | -14 | -13 | x
O=C(CSc1cccc[n+]1[O-])Nc1ccc(Cl)cc1F | 5 | -1 | -4 | -19 | 37*
COc1ccc(CN2C(=O)[C@@H]3C(c4ccc(F)cc4)=NO[C@@H]3C2=O)cc1 | -1 | 4 | 12 | -2 | x
CCOC(=O)C1CCCN(C(=O)c2ccc(OC)cc2OC)CC1 (stereo unspecified) | 2 | -2 | 5 | 8 | 0
Cc1ccc(NC(=S)NC(=O)/C=C/c2ccco2)c(O)c1 | 2 | -9 | -1 | 11 | 43*
CC(C)(CNC(=O)CC1C(=O)NCCN1Cc1cccc(F)c1F)N1CCOCC1 (stereo unspecified) | 0 | -4 | 4 | 15 | -5
Cn1cnc(S(=O)(=O)Nc2ccccc2N2CCOCC2)c1 | -2 | -3 | -5 | 2 | -2
O=C(CSc1nnc(Nc2ccccc2F)s1)NCC1CCCO1 (stereo unspecified) | -5 | 0 | 0 | 3 | -1
CC(C)(C)NC(=O)C1CCN(S(=O)(=O)c2cccc3nsnc23)CC1 | -1 | 0 | 5 | 2 | 55*
CCOc1ccc(S(=O)(=O)NCCC(=O)NCC2(N3CCCCC3)CCCCC2)cc1 | 1 | 17 | -9 | -7 | 50*
Cc1ccc(Cn2nnc3c(=O)n(CC(=O)NCC4CCCO4)cnc32)cc1 (stereo unspecified) | 6 | -16 | 2 | -9 | 5
CC1(C)C(C=C(Cl)Cl)C1C(=O)OCc1cccc(Oc2ccccc2)c1 (stereo unspecified) | 5 | -3 | -4 | -16 | -5
NC1=C(Cl)C(=O)c2ccccc2C1=O | 0 | 19 | 10 | 8 | 97*
CN(C)C(=O)C[C@H]1C[C@H]2c3cc(NS(=O)(=O)c4ccccc4)ccc3O[C@H]2[C@@H](CO)O1 | x | x | x | x | 1
CCC(=O)Nc1c(C#N)c2nc3ccccc3nc2n1-c1ccccc1C | -1 | 3 | -5 | 15 | x
CCOC(=O)c1ccc(S(=O)(=O)N2CCC(C(=O)N3CCN(c4ccccc4OC)CC3)CC2)cc1 | -1 | 4 | -1 | -19 | 48*
O=C1Nc2c(Cl)cccc2C1=O | 0 | 8 | 5 | 6 | 37*
C=CCSc1nc(C)cc2c1C(=O)OC2 | -5 | 3 | -11 | 1 | -1
C[C@@H]1CN([C@@H](C)CO)C(=O)c2cccc(NS(=O)(=O)c3ccc(F)cc3)c2O[C@@H]1CN(C)S(=O)(=O)c1cccs1 | x | x | x | x | -1
CC(C)NC(=O)Nc1ccc2c(c1)C(=O)N([C@@H](C)CO)C[C@@H](C)[C@@H](CN(C)C(=O)Nc1cccc3ccccc13)O2 | x | x | x | x | 46*
CC(C)(C)CN1C(N)=NC[C@@H]1Cc1ccccc1 | 2 | 6 | -6 | 1 | -3
SMILES | LEDGF integ inh | TDP2 absorb | ARFGAP1 inh | ASAP1 inh | Casp6 inh
O=C(NCc1cccs1)C(NS(=O)(=O)c1cccc2nsnc12)c1ccccc1 (stereo unspecified) | 0 | -7 | -4 | -7 | x
Cc1cccc(CN2CCN(Cc3ccco3)CC2)c1 | 1 | 4 | -1 | -3 | 1
Cc1csc(=O)n1CC(=O)Nc1ccc(C(C)C)cc1 | 0 | -5 | 14 | -9 | 1
CCN(Cc1ccccc1)C(=O)c1nn(-c2ccc(OC)cc2)c(=O)c2c1c1ccccc1n2C | 3 | -1 | 6 | -5 | 0
Brc1ccc2nc(-c3ccco3)c(CC3CCCCC3)n2c1 | 16* | 5 | -17 | 3 | 4
N=C(N)c1ccc(N=Nc2c(O)ccc3c2[nH]c2ccccc23)cc1 | 0 | 5 | + | 175* | 31
O=C1CC(NS(=O)(=O)c2cc(F)ccc2F)CN1c1cccc(F)c1 (stereo unspecified) | 0 | 5 | -15 | -3 | 37*
CC(=O)Nc1ccc(NC(=O)C2CCCN2C(=O)NCc2ccccc2)cc1 (stereo unspecified) | -2 | 2 | 10 | 15 | -2
CCOC(=O)C1=C(O)/C(=C/c2ccc(OCC(=O)O)c(OCC)c2)SC1=Nc1ccc(OC)cc1 | -7 | -12 | 5 | 10 | 35*
CCOc1ncccc1C(=O)OC(C)C(=O)Nc1ccc(N2CCOCC2)cc1 (stereo unspecified) | -6 | -14 | 10 | 0 | 35*
Cc1cc(C)cc(N(CC(=O)N2CCCCCC2)S(C)(=O)=O)c1 | -3 | 0 | 12 | -5 | 36*
COCCn1c(SCC(=O)NCCCN2CCCC2=O)nc2ccccc2c1=O | -1 | -5 | 7 | 12 | -1
COc1ccc(Br)c(C(=O)OCC(=O)NC2CC2)c1 | 2 | 2 | -7 | -1 | 1
O=C(O)C1C=Cc2ccccc2N1C(=O)c1ccccc1 (stereo unspecified) (tested in a mixture with another compound) | -3 | -5 | 5 | -1 | 39*
O=C(Nc1ccccc1)NN(C(=O)CCl)c1ccccc1 | 1 | 4 | -4 | -2 | 50*
CCOc1ccc2nc(N3C(=O)C(O)=C(C(=O)c4ccco4)C3c3ccco3)sc2c1 (stereo unspecified) | 18* | -21 | 0 | -6 | 36*
COc1cc2c(cc1OC)-c1cc(Nc3ccc(C(=O)O)cc3)nc(=O)n1CC2 | 0 | -1 | 2 | 8 | 41*
COc1cc(NC(=O)c2cccnc2)c(Cl)cc1NC(=O)c1ccccc1 | 1 | 10 | 4 | -6 | 64*
CN1C2=NC(c3ccccc3)CC(=O)N2/C(=C\c2ccccc2)C1c1ccccc1C(F)(F)F (stereo unspecified) | 1 | -2 | x | x | x
